From ChEMBL document CHEMBL1158046, “Photoactivated insecticidal thiophene derivatives from Xanthopappus subacaulis” (2006)
In brackets after ≈: the same amount, converted by molar mass.

What was measured:
Aedes albopictus [1] = experiment: Insecticidal activity against Asian tiger mosquito fourth-instar larvae after 24 hrs in dark; format: functional
In short: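 Aedes albopictus fourth-instar larvae from a laboratory colony; samples dissolved and serially diluted in acetone, 0.4 mL added to 20 mL dechlorinated water with 30 larvae; held in the dark throughout the trial; mortality read at 24 h, three replications per concentration; LC50 (concentration causing 50% mortality) determined.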

Aedes albopictus [2] = experiment: Insecticidal activity against Asian tiger mosquito fourth-instar larvae irradiated with 2074 uW/cm'2 UV light for 1.5 hrs; format: functional; conditions: light or radiation study
In short: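 Aedes albopictus fourth-instar larvae from a laboratory colony; acetone-diluted samples (0.4 mL) added to 20 mL dechlorinated water with 30 larvae; 3 h dark incubation, then 1.5 h UV irradiation (300-400 nm, max 365 nm), then 24 h in darkness; mortality from three replications per concentration; LC50 (concentration causing 50% mortality) determined.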

| Structure (SMILES) | LC50 (Aedes albopictus [1]) [µg/mL] | LC50 (Aedes albopictus [2]) [µg/mL] |
| --- | --- | --- |
| C/C=C/C#CC#Cc1ccc(CO)s1 | > 10 | 0.3 (≈ 1.48 µM) |
| C/C=C/C#CC#Cc1ccc(C(O)CO)s1 (racemic) | > 10 | 4.2 (≈ 18.1 µM) |
| C/C=C/C#CC#Cc1ccc(C(COC(C)=O)OC(C)=O)s1 (racemic) | > 10 | 0.66 (≈ 2.09 µM) |
| C/C=C/C#CC#Cc1ccc(C(O)CCl)s1 (racemic) [XANTHOPAPPIN B] | 5.1 (≈ 20.3 µM) | 0.53 (≈ 2.11 µM) |
| C/C=C/C#CC#Cc1ccc(C(=O)C(O)(CC(C)=O)c2ccc(C#CC#C/C=C/C)s2)s1 (racemic) [XANTHOPAPPIN C] | > 10 | 0.95 (≈ 2.08 µM) |
| C/C=C/C#CC#Cc1cccs1 [XANTHOPAPPIN A] | > 10 | 0.71 (≈ 4.12 µM) |
